# Experimental data published in ChEMBL document CHEMBL5724801, “EUbOPEN Chemogenomics Library - Multiplex” (2024).
# “And” between values parts separate entries of the source, which are not always exact repeats. Identical values can stand only once.
# Assays:
# [1] = system: HEK-293T; experiment: Multiplex assay against HEK293T; format: toxicity, cell-based; conditions: human
# Outline: (§1)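 Live cells were stained at seeding with Hoechst33342, BioTracker Green Microtubule Cytoskeleton Dye, MitoTracker Red and Annexin V Alexa Fluor 680, then imaged on a CQ1 microscope at 37°C and 5% CO2 after compound addition. CellPathfinder machine-learning gating split cells into Hoechst high-intensity objects or normal cells. Normal cells were split into healthy, pyknosed or fragmented nuclei, and pyknosed cells into mitotic or apoptotic. Tubulin, mitochondrial-mass and membrane-permeability phenotypes are per cents of healthy-nucleus cells.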
# [2] = system: U2OS; experiment: Multiplex assay against U2OS; format: toxicity, cell-based; conditions: human; outline: as §1
# [3] = 24 h, 1 µM, compound concentration 1 uM
# [4] = 24 h, 10 µM, compound concentration 10 uM
# [5] = 48 h, 1 µM, compound concentration 1 uM
# [6] = 48 h, 10 µM, compound concentration 10 uM
# [7] = 12 h, 1 µM, compound concentration 1 uM
# [8] = 12 h, 10 µM, compound concentration 10 uM
compound,measurement,setting,value
CCCCCN1C(=O)C2(COc3cc4c(cc32)OCO4)c2ccccc21 (stereo not drawn),Population Normal (%),[1]; [3],100% and 99.49%
same,Population Tubulin-Different-Phenotype (%),[1]; [3],11.86% and 4.05%
same,Total Cell Count,[1]; [3],518 and 197
same,Population Apoptotic (%),[1]; [4],19.31% and 11.94%
same,Population Fragmented Nuclei (%),[1]; [4],1.12% and 2.34%
same,Population Hoechst High Intensity Objects (%),[1]; [4],0.22% and 0%
same,Population Membrane Permeable-Phenotype (%),[1]; [4],1.34% and 0%
same,Population Mitochondria Different-Phenotype (%),[1]; [4],25.5% and 21.21%
same,Population Mitotic Cells (%),[1]; [4],80.69% and 88.06%
same,Population Normal (%),[1]; [4],99.78% and 100%
same,Population Pyknosed Nuclei (%),[1]; [4],32.37% and 78.36%
same,Population Tubulin-Different-Phenotype (%),[1]; [4],30.2% and 15.15%
same,Total Cell Count,[1]; [4],449 and 171
same,Population Apoptotic (%),[1]; [5],9.4% and 23.88%
same,Population Fragmented Nuclei (%),[1]; [5],2.17% and 2.27%
same,Population Healthy Nuclei (%),[1]; [5],88.04% and 75.97%
same,Population Hoechst High Intensity Objects (%),[1]; [5],0% and 0.65%
same,Population Membrane Permeable-Phenotype (%),[1]; [5],4.37% and 2.99%
same,Population Mitochondria Different-Phenotype (%),[1]; [5],13.77% and 12.82%
same,Population Mitotic Cells (%),[1]; [5],90.6% and 76.12%
same,Population Normal (%),[1]; [5],100% and 99.35%
same,Population Pyknosed Nuclei (%),[1]; [5],9.78% and 21.75%
same,Population Fragmented Nuclei (%),[1]; [6],2.44% and 0.93%
same,Population Healthy Nuclei (%),[1]; [6],80.51% and 57.41%
same,Population Hoechst High Intensity Objects (%),[1]; [6],0%
same,Population Membrane Permeable-Phenotype (%),[1]; [6],5.04% and 0%
same,Population Mitochondria Different-Phenotype (%),[1]; [6],42.8% and 31.45%
same,Population Mitotic Cells (%),[1]; [6],93.2% and 75.56%
same,Population Normal (%),[1]; [6],100%
same,Population Pyknosed Nuclei (%),[1]; [6],17.05% and 41.67%
same,Population Apoptotic (%),[2]; [7],29.41% and 64%
same,Population Fragmented Nuclei (%),[2]; [7],1.7% and 1.92%
same,Population Healthy Nuclei (%),[2]; [7],87.47% and 82.05%
same,Population Hoechst High Intensity Objects (%),[2]; [7],0%
same,Population Membrane Permeable-Phenotype (%),[2]; [7],0.49% and 3.91%
same,Population Mitochondria Different-Phenotype (%),[2]; [7],0.24% and 7.81%
same,Population Mitotic Cells (%),[2]; [7],70.59% and 36%
same,Population Normal (%),[2]; [7],100%
same,Population Pyknosed Nuclei (%),[2]; [7],10.83% and 16.03%
same,Population Tubulin-Different-Phenotype (%),[2]; [7],0.49% and 0%
same,Population Apoptotic (%),[2]; [8],35.71% and 31.82%
same,Population Fragmented Nuclei (%),[2]; [8],1.52% and 0%
same,Population Healthy Nuclei (%),[2]; [8],91.37% and 84.93%
same,Population Hoechst High Intensity Objects (%),[2]; [8],0%
same,Population Membrane Permeable-Phenotype (%),[2]; [8],1.94% and 4.84%
same,Population Mitotic Cells (%),[2]; [8],64.29% and 68.18%
same,Population Normal (%),[2]; [8],100%
same,Population Pyknosed Nuclei (%),[2]; [8],7.11% and 15.07%
same,Population Tubulin-Different-Phenotype (%),[2]; [8],2.22% and 2.42%
same,Total Cell Count,[2]; [8],394 and 146
same,Population Apoptotic (%),[2]; [3],41.07% and 40%
same,Population Fragmented Nuclei (%),[2]; [3],1.74% and 2.44%
same,Population Healthy Nuclei (%),[2]; [3],89.42% and 80.49%
same,Population Hoechst High Intensity Objects (%),[2]; [3],0%
same,Population Membrane Permeable-Phenotype (%),[2]; [3],0.88% and 2.42%
same,Population Mitochondria Different-Phenotype (%),[2]; [3],0% and 7.27%
same,Population Mitotic Cells (%),[2]; [3],58.93% and 60%
same,Population Normal (%),[2]; [3],100%
same,Population Pyknosed Nuclei (%),[2]; [3],8.85% and 17.07%
same,Population Tubulin-Different-Phenotype (%),[2]; [3],0.18% and 1.82%
same,Population Apoptotic (%),[2]; [4],23.33% and 32.14%
same,Population Fragmented Nuclei (%),[2]; [4],2.09% and 1.2%
same,Population Healthy Nuclei (%),[2]; [4],86.5% and 81.93%
same,Population Hoechst High Intensity Objects (%),[2]; [4],0%
same,Population Membrane Permeable-Phenotype (%),[2]; [4],1.1% and 8.09%
same,Population Mitotic Cells (%),[2]; [4],76.67% and 67.86%
same,Population Normal (%),[2]; [4],100%
same,Population Pyknosed Nuclei (%),[2]; [4],11.41% and 16.87%
same,Population Tubulin-Different-Phenotype (%),[2]; [4],2.42% and 3.68%
same,Population Apoptotic (%),[2]; [5],40.17% and 47.5%
same,Population Fragmented Nuclei (%),[2]; [5],3.56% and 1.97%
same,Population Healthy Nuclei (%),[2]; [5],86.74% and 86.8%
same,Population Hoechst High Intensity Objects (%),[2]; [5],0%
same,Population Membrane Permeable-Phenotype (%),[2]; [5],0.86% and 1.29%
same,Population Mitochondria Different-Phenotype (%),[2]; [5],0% and 3.56%
same,Population Mitotic Cells (%),[2]; [5],59.83% and 52.5%
same,Population Normal (%),[2]; [5],100%
same,Population Pyknosed Nuclei (%),[2]; [5],9.69% and 11.24%
same,Population Tubulin-Different-Phenotype (%),[2]; [5],0.38% and 0.97%
same,Population Apoptotic (%),[2]; [6],41.89% and 71.05%
same,Population Fragmented Nuclei (%),[2]; [6],2.63% and 1.47%
same,Population Healthy Nuclei (%),[2]; [6],89.58% and 84.56%
same,Population Hoechst High Intensity Objects (%),[2]; [6],0%
same,Population Membrane Permeable-Phenotype (%),[2]; [6],0.71% and 3.91%
same,Population Mitotic Cells (%),[2]; [6],58.11% and 28.95%
same,Population Normal (%),[2]; [6],100%
same,Population Pyknosed Nuclei (%),[2]; [6],7.79% and 13.97%
same,Population Tubulin-Different-Phenotype (%),[2]; [6],1.29% and 1.74%
